In ChEMBL document CHEMBL1157078, “Cytotoxic activities of several geranyl-substituted flavanones” (J Nat Prod, 2010):
pEC50: −log10 of the molar value.

Tests used:
BJ = experiment: Cytotoxicity against human BJ cells assessed as viable cells after 72 hrs by calcein AM assay; assay type: cell-based
In short: (§1)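 Cells kept in DMEM with 10% FBS, L-glutamine and antibiotics at 37 °C, 5% CO2, and seeded at about 1.25×10^5 cells/mL, then left 3 h to stabilize. Six 3-fold dilutions were added in triplicate (final 100 to 0.4 μM, DMSO ≤0.6%) for 72 h. Viable cells were stained with 2 μM calcein AM for 1 h and fluorescence read at 485/538 nm. EC50 came from dose-response curves of three independent measurements, ±SD.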

MCF7 = experiment: Cytotoxicity against human MCF7 cells assessed as viable cells after 72 hrs by calcein AM assay; assay type: functional, cell-based; settings: MCF7, 72 h; in short: as §1
THP-1 = experiment: Cytotoxicity against human THP1 cells after 72 hrs by erythosin B staining method; assay type: functional, cell-based; settings: THP-1, 72 h
In short: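 THP-1 cells from ECACC, kept in RPMI with 10% FBS, 2% L-glutamine and 1% penicillin/streptomycin at 37 °C, 5% CO2. Compounds in DMSO were added at five increasing concentrations and cells incubated 72 h. Cells were mixed 1:1 with 0.1% erythrosin B in PBS (pH 7.2-7.4), and unstained (viable) and red (nonviable) cells counted by hemocytometer. EC50 came from dose-response curves of three independent measurements, ±SD.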

HeLa = experiment: Cytotoxicity against human HeLa cells assessed as viable cells after 72 hrs by calcein AM assay; assay type: functional, cell-based; in short: as §1
RPMI-8226 = experiment: Cytotoxicity against human RPMI8226 cells assessed as viable cells after 72 hrs by calcein AM assay; assay type: functional, cell-based; settings: RPMI-8226, 72 h; in short: as §1
CCRF-CEM = experiment: Cytotoxicity against human CEM cells assessed as viable cells after 72 hrs by calcein AM assay; assay type: functional, cell-based; in short: as §1
U-266 = experiment: Cytotoxicity against human U266 cells assessed as viable cells after 72 hrs by calcein AM assay; assay type: functional, cell-based; settings: U-266, 72 h; in short: as §1

Structure (SMILES) | pEC50 (BJ) | pEC50 (MCF7) | pEC50 (THP-1) | pEC50 (HeLa) | pEC50 (RPMI-8226) | pEC50 (CCRF-CEM) | pEC50 (U-266)
CC(C)=CCC/C(C)=C/Cc1c(O)cc2c(c1O)C(=O)C[C@@H](c1cc(O)cc(O)c1)O2 | 5.12 | > 5.00 | 5.07 | 5.20 | 5.15 | 4.91 | 5.72
COc1cc(O)c([C@@H]2CC(=O)c3c(O)cc(O)cc3O2)cc1C/C=C(\C)CCC=C(C)C | < 5.00 | < 5.00 | < 5.00 | < 5.00 | < 5.00 | < 5.00 | < 5.00
COc1cc([C@@H]2CC(=O)c3c(cc(O)c(C/C=C(\C)CCC=C(C)C)c3O)O2)ccc1O | > 5.00 | > 5.00 | > 5.00 | 5.04 | > 5.00 | > 5.00 | > 5.00
COc1cc([C@H]2Oc3cc(O)c(C/C=C(\C)CCC=C(C)C)c(O)c3C(=O)[C@@H]2O)ccc1O | < 5.00 | < 5.00 | < 5.00 | < 5.00 | < 5.00 | < 5.00 | < 5.00
COc1cc([C@@H]2CC(=O)c3c(cc(O)c(C/C=C(\C)CCC=C(C)C)c3O)O2)cc(O)c1O | 5.33 | > 5.00 | > 5.00 | 5.13 | 5.14 | > 5.00 | 5.26
COc1cc([C@@H]2CC(=O)c3c(cc(O)c(C/C=C(\C)CCC=C(C)C)c3O)O2)cc(OC)c1O | < 5.00 | < 5.00 | < 5.00 | < 5.00 | < 5.00 | < 5.00 | < 5.00
CC(C)=CCC/C(C)=C/Cc1cc(C2CC(=O)c3c(O)cc(O)cc3O2)c(O)cc1O (racemic) [KUWANON E] | < 5.00 | < 5.00 | < 5.00 | < 5.00 | < 5.00 | < 5.00 | < 5.00
O=C1c2c(O)cc(O)cc2O[C@H](c2ccc(O)c(O)c2)[C@H]1O [(+)-TAXIFOLIN] | < 5.00 | < 5.00 | < 5.00 | < 5.00 | < 5.00 | < 5.00 | < 5.00
CC(C)=CCC/C(C)=C/Cc1c(O)cc2c(c1O)C(=O)C[C@@H](c1ccc(O)cc1)O2 [BONANNIONE A] | < 5.00 | < 5.00 | < 5.00 | < 5.00 | < 5.00 | 4.94 | < 5.00
CC[C@@]1(O)C(=O)OCc2c1cc1n(c2=O)Cc2cc3ccccc3nc2-1 [CAMPTOTHECIN] |  |  | 6.80 |  |  |  | 
CCOC(=O)NC1=C(N2CC2)C(=O)C(NC(=O)OCC)=C(N2CC2)C1=O [DIAZIQUONE] | > 5.00 | 5.40 |  | 5.19 | 5.47 | 6.07 | 5.55
COc1ccc([C@@H]2CC(=O)c3c(O)cc(O)cc3O2)cc1O [HESPERETIN] | < 5.00 | < 5.00 | < 5.00 | < 5.00 | < 5.00 | < 5.00 | < 5.00
O=C1C[C@@H](c2ccc(O)cc2)Oc2cc(O)cc(O)c21 [NARINGENIN] | < 5.00 | < 5.00 | < 5.00 | < 5.00 | < 5.00 | < 5.00 | < 5.00
CC(C)=CCC/C(C)=C/Cc1c(O)cc2c(c1O)C(=O)C[C@@H](c1ccc(O)c(O)c1)O2 [NYMPHAEOL A] | 5.23 | > 5.00 | > 5.00 | > 5.00 | > 5.00 | 5.49 | 5.62
CC[C@H](CO)Nc1nc(NCc2ccccc2O)c2ncn(C(C)C)c2n1 [OLOMOUCINE II] | 5.27 | 5.34 |  | 5.00 | 5.22 | 5.09 | 5.14
COc1cc([C@@H]2CC(=O)c3c(cc(O)c(C/C=C(\C)C/C=C/C(C)(C)O)c3O)O2)ccc1O [TOMENTODIPLACONE B] | < 5.00 | < 5.00 | < 5.00 | < 5.00 | < 5.00 | < 5.00 | < 5.00
C=C(C)C(O)CC/C(C)=C/Cc1c(O)cc2c(c1O)C(=O)C[C@@H](c1ccc(O)c(OC)c1)O2 (stereo partly specified) [TOMENTODIPLACONE] | < 5.00 | < 5.00 | < 5.00 | < 5.00 | < 5.00 | < 5.00 | < 5.00
